JMJD2C inh: human JMJD2C demethylase inhibition; Q9H3R0; 330,000 tested, 0.069% active; inhibition, % at 2.35 µM; AID 2099; GST-JMJD2C(1-420) H3K9me3 demethylation, DELFIA europium;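 active = more than half of a compound's replicate wells show inhibition beyond 50%, single wells judged on their own value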;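 also: signal counts dimethyl H3K9 product captured on neutravidin plate; 0% = median of DMSO wells and 100% = 0.3 times that DMSO median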
Target sequence (Q9H3R0 1-420 limits assumed): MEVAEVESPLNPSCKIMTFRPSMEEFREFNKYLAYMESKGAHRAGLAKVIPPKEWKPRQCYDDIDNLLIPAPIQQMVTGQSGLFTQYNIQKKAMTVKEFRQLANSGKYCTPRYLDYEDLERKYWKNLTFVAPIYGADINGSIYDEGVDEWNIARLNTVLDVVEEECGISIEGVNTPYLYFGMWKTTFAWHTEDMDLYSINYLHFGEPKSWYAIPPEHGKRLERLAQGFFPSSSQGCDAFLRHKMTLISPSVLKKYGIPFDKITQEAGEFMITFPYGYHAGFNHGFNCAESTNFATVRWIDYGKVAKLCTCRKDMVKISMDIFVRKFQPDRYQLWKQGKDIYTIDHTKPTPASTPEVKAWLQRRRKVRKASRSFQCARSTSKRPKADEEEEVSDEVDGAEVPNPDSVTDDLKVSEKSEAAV
PP5 primary: inhibitors of human protein phosphatase 5 (PP5). P53041. purified PP5c, OMFP substrate fluorescence. inhibition, % at 6.7 µM. 320,000 tested, 0.18% active. AID 1987;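 active = inhibition above the campaign's mean inhibition across all tested compounds plus 3 SD, cut at about 9.5% in these data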;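 also: 0% = DMSO only and 100% = 100 µM cantharidin control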
PP1 inh: PP1-alpha (human) inhibition in PP5 counter-screen; P62136; purified PP1alpha, OMFP fluorescence; inhibition, % at 6.7 µM; 320,000 tested, 0.9% active;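 active = inhibition above the mean inhibition of all tested compounds plus 3 SD, computed separately for each screening campaign, cut at about 15% in these data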
T cell HTS: modulates CD8 T cell binding to vesicles; 2C CD8+ T cell-vesicle binding, flow cytometry; hits give low values; response (vesicle binding), % at 7 µM; 330,000 tested, 0.068% active;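 active = response, share of CD8 T cells binding vesicles, and their 90th percentile fluorescence all below set limits, cut at about 80% in these data, passing the limit was not always enough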;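 also: values below 100% mean blocked vesicle binding to the CD8+ T cells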
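Material: murine 2C transgenic CD8+ T lymphocytes / Also added: QL9-peptide-loaded Drosophila micro-vesicles bearing Ld, ICAM-1 and B7-1 / Schedule: binding step 1.5 h, 37 °C, antibody labelling 20 min, ice / Signal: flow cytometry, PE anti-B7-1 (FL2) versus Alexa647 anti-CD8 (FL8), PFA-fixed / Evaluation: percent CD8+ FL2 mean versus row control / Benchmarks: naked versus QL9-loaded vesicles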
m5-HT2A agonist: activates the mouse 5-HT2A serotonin receptor; 360,000 tested, 0.66% active; activation, % at 7.6 µM; CHO-K1 mHTR2A beta-arrestin complementation, luminescence; percent of 30 µM serotonin response; P35363;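 active = activation above a run cutoff, the mean activation of all tested compounds plus 3 SD, cut at about 14% in these data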;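 also: 0% = plate median of compound wells and 100% = 30 µM serotonin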
MOR ag counter: activates human mu opioid receptor in HTR2A counterscreen | shares compounds with m5-HT2A agonist | U2OS OPRM1 beta-arrestin PathHunter, luminescence; DMSO 0%, DAMGO 9.3 µM 100% | activation, % at 9.3 µM | 2,300 tested, 5.3% active | AID 624380;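 active = mean activation above the mean of DMSO-only wells plus 3 SD, cut at about 0.5% in these data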
HTR2A ag conf: confirmation of mouse HTR2A serotonin receptor agonists; 2,300 tested, 19% active; activation, % at 7.6 µM; CHO-K1 PathHunter beta-arrestin recruitment, luminescence; DMSO 0%, 30 µM serotonin 100%; shares compounds with m5-HT2A agonist;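 active = mean activation across triplicates above the hit threshold derived in the original primary screen, cut at about 15% in these data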
* = called active by the depositor; i = inactive; . = not tested or not shown. This is a sample that favours compounds with a hit; in the whole collection about 1.7% have one here.

SMILES	JMJD2C inh	PP5 primary	PP1 inh	T cell HTS	m5-HT2A agonist	MOR ag counter	HTR2A ag conf
COc1ccc(C(CNC(=O)c2ccccc2C)N2CCCC2)cc1 (configuration not stated)	0	-1	2	414	31*	-1	-1
CN1CCC(=NNC(=O)CN(c2ccc([N+](=O)[O-])cc2)S(=O)(=O)c2ccccc2)CC1	10	0	1	214	17*	-1	-5
Oc1cc2c(c(Cl)c1O)CCNCC2c1ccccc1 (configuration not stated)	-6	-1	0	i	24*	0	100*
CCn1ccnc1CN(C)C(=O)C1CCC(=O)N(Cc2cccc(C(F)(F)F)c2)C1 (configuration not stated)	-5	-1	-4	i	15*	-1	-4
COCCNC(=O)COC(=O)/C=C/c1c(C)nn(Cc2ccc(Cl)cc2Cl)c1Cl	-1	1	2	282	35*	-1	-5
CC(C)(C)OC(=O)CNC(=O)c1[nH]cnc1C(=O)N[C@@H](CCCCNC(=O)OC(C)(C)C)C(=O)OC(C)(C)C	-2	8	6	196	-4	.	.
O=C(CN1C(=O)NC(CCc2ccccc2)C1=O)Nc1cccc(Br)c1 (configuration not stated)	3	.	.	403	-3	.	.
COc1ccc(OCC(=O)Nc2cc(-c3nn(C)c(=O)c4ccccc34)ccc2OC)cc1	4	4	1	242	4	.	.
COc1ccccc1C(=O)NNC(=O)C1CC=CCC1 (configuration not stated)	16	0	1	i	19*	-1	1
CN1CCc2cccc3c2C1Cc1ccc(O)c(O)c1-3 (configuration not stated)	4	1	1	539	44*	0.6*	135*
O=C(Nc1ccc(Cl)cc1)c1ccco1	-7	-1	-3	290	15*	0	-3
CSCCC(=O)N1CC[C@@H](N2CCN(c3ccccc3F)CC2)[C@H](O)C1	8	-1	0	211	15*	-1	45*
C/C(=C\C(=O)c1ncc(C(F)(F)F)cc1Cl)N(C)C	-7	0	0	143	21*	-1	-6
COCCCNC(=O)c1csc([C@H]2C[C@H](O)[C@@H](CO)O2)n1	.	.	.	.	19*	0	-4
COc1ccccc1CN1CCN(C(=O)c2ccco2)CC1	1	-1	3	213	30*	-1	92*
O=C(Nc1nnc(-c2ccc(Cl)s2)o1)C1CC1	-17	-3	-2	235	0	.	.
OC(c1cccc(Cl)c1)c1nc(/C=C/c2ccccc2)cs1 (configuration not stated)	.	.	.	.	15*	0	-5
CN(CCO)c1nc(N)c2c(N)nc3c(c2c1C#N)CC(=O)N3C1CCCC1	6	6	-1	282	.	.	.
COc1cc2c(cc1OC)[C@@H]1Cc3cc4c(cc3[C@H](C2)N1C)OCO4	3	1	2	658	18*	0	-4
CCCCOc1ccc(NC(=O)CN2CCN(Cc3ccccc3)CC2)cc1	-5	1	-3	248	-1	.	.
CN1CCC(=NNC(=O)CN(c2cccc([N+](=O)[O-])c2)S(=O)(=O)c2ccccc2)CC1	1	4	3	195	-2	.	.
N=C1C(c2nc(-c3ccc(Cl)cc3)cs2)=C(O)CN1NC(=O)c1ccc(O)cc1	3	1	14	158	-3	.	.
CC1CCN(c2c(NCC3CCC(C(=O)NCc4ccccc4Cl)CC3)c(=O)c2=O)CC1 (configuration not stated)	3	-1	-3	364	19*	0	-4
COC(=O)c1cc2n3ccccc3c(C)c(-c3ccccc3)c-2c1C(=O)OC	24	3	2	217	18*	0	1
CC(C)[C@H](NC(=O)C1CC(=O)N(c2ccc3c(c2)OCCO3)C1)C(=O)NC1CCCC1 (some centres not stated)	-9	0	1	402	22*	-1	-3
SMILES	JMJD2C inh	PP5 primary	PP1 inh	T cell HTS	m5-HT2A agonist	MOR ag counter	HTR2A ag conf
Cc1ccc(-c2nnn(CC(=O)N(CCN3CCOCC3)C(C(=O)NC(C)(C)C)c3ccc(C)o3)n2)cc1 (configuration not stated)	-9	-1	-2	337	1	.	.
CCCN1C(=O)/C(=C/c2ccc(N3CCCC3)c(C)c2)NC1=S	-3	-2	1	405	17*	0	9
CNc1cc(CSC)nc(SCc2ccc(Cl)cc2Cl)n1	-14	4	8	298	-4	.	.
Fc1ccccc1CN1CCN(c2ncccn2)CC1	1	4	-2	235	26*	0	121*
CCOC(=O)Cc1nnc(NC(=O)CSc2nncn2C)s1	0	-2	-3	349	-2	.	.
O=C(CSc1nc(O)cc(=O)[nH]1)N1CCCc2ccccc21	29	-3	-2	640	-3	.	.
CC(C)c1ccc(CN(C(=O)c2cccs2)C2CCS(=O)(=O)C2)cc1 (configuration not stated)	3	1	-2	231	15*	-1	-4
CCOC(=O)C1=C(CC)Nc2ccccc2N/C1=N\S(=O)(=O)c1cccc(C(C)=O)c1	8	.	.	295	20*	0	-3
COCCn1c(C)cc(C(=O)CN2CCCCC2)c1C	-2	-5	0	235	4	.	.
COc1ccc(C2CC(c3ccc4ccccc4c3)=NN2C(=O)COC(=O)C2CCC(=O)N2)cc1 (configuration not stated)	6	4	2	257	15*	0	-1
COC(=O)CCC(=O)OC1(C)C(=O)C=C2C=C(C3CC3)N(Cc3ccccc3)C=C2C1=O (configuration not stated)	-3	6	5	268	6	.	.
OC(CN1CCNCC1)Cn1c2ccccc2c2ccccc21 (configuration not stated)	-6	1	-2	231	18*	-1	6
O=S(=O)(c1ccc(F)c(F)c1)N1CCCCCCC1	.	.	.	.	-5	.	.
CCn1c(SCC(=O)Nc2nnc(C)s2)nnc1-c1ccncc1	-3	-1	-6	276	7	.	.
c1ccc(Nc2nc(Nc3ccccc3)nc(N3CCNCC3)n2)cc1	-5	1	-2	302	20*	0	11
Cc1nc(-c2ccc(F)cc2)c(CC(=O)N(C)CC(=O)Nc2ccc(Cl)c(C(F)(F)F)c2)s1	.	.	.	.	-16	.	.
Cc1nc2ccccc2n1CC(=O)NN	-6	1	-5	188	4	.	.
